The text below walks through data of publication PMC2998183 (Journal of nuclear medicine : official publication, Society …, 2010).

A short description of data set [1]: In vitro serum stability in mouse serum monitored by RP-HPLC. The class given is in vitro ADME. The following applies: 37 °C, 24 h. The procedure, abridged: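 Test compound was labelled with ¹¹¹In in 0.5 M NH₄OAc pH 4.5 at 75°C for 45 min, and unbound ¹¹¹In was scavenged with EDTA. It was purified by C-18 RP-HPLC (20-min 18–28% acetonitrile gradient in 20 mM HCl). The purified label was incubated in mouse serum at 37°C for 24 h, with degradation monitored by RP-HPLC.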

Data set [2] relates to B16/F1 melanoma cells. Nature of the data set: Cellular internalization in B16/F1 melanoma cells. The data set is classed as cell-based. The following applies: 25°C. The procedure, abridged: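 B16/F1 cells, washed twice in binding medium (DMEM, 25 mM HEPES pH 7.4, 0.2% BSA, 0.3 mM 1,10-phenanthroline), incubated at 25°C for 20, 40, 60, 90 and 120 min (n=3) with ~200,000 cpm HPLC-purified ¹¹¹In-labelled test compound. Cells rinsed in ice-cold 0.2% BSA/0.01 M PBS pH 7.4. Membrane-bound activity stripped with 40 mM sodium acetate pH 4.5, 0.9% NaCl, 0.2% BSA. Internalized activity recovered by 1 N NaOH lysis (5 min). Both fractions gamma-counted.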

In data set [3] the test system is B16/F1 melanoma cells. Nature of the data set: Cellular efflux in B16/F1 melanoma cells. The class given is cell-based. The following applies: 2 h after incubating cells in culture medium. The procedure, abridged:
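B16/F1 cells were loaded with ¹¹¹In-labelled test compound for 2 h at 25°C, then given 2 ice-cold PBS rinses to remove non-specifically bound activity. Radioactivity released into the culture medium was monitored. At 20, 40, 60, 90 and 120 min, cell-surface and intracellular radioactivity were collected separately and gamma-counted.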

The nature of data set [4]: Biodistribution in B16/F1 melanoma-bearing C57 mice. The data set is classed as in vivo, mouse. The following applies: female, C57, mouse, urine, iv, 0.037 MBq, total radioactivity, percent injected dose, 0.5 h post-injection.
Data set [5] has as its system B16/F1 melanoma-bearing C57 mice. The description is as above. The class given is in vivo, mouse.
Data set [6] is described as follows: Urinary metabolites by RP-HPLC. The data set is classed as in vivo, mouse. The following applies: urine, 2 h post-injection. In short, it runs like this: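 A C57 mouse bearing a B16/F1 flank tumour (1×10⁶ cells s.c., 10 days) received 37 MBq (1 mCi) ¹¹¹In-labelled test compound via the tail vein. It was euthanized at 2 h and urine collected. Urine was centrifuged at 16,000g for 5 min, and aliquots were analysed by RP-HPLC using a 20-min 18–28% acetonitrile/20 mM HCl gradient.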

The next data set concerns MC1 receptor. The following applies: cited from earlier work.
In data set [7] the target is melanocortin-1 (MC1) receptor (Mus musculus, UniProt Q01727). The following applies: read-out: MC1 receptor binding affinity; B16/F1 cells; ref [17], [21]; cited from earlier work.
In data set [8] the test system is B16/F1 melanoma-bearing C57 mice. The following applies: mouse, in vivo, 4 h; cited from earlier work.

Positions of bridges follow the written chain, without caps; N, C: chain ends. Non-standard residues stand in square brackets, D forms with d. No end group written: not given here. *: point of attachment. DOTA = O=C(O)CN1CCN(CC(=O)O)CCN(CC(=O)*)CCN(CC(=O)O)CC1; Nle = CCCC[C@H](N)C(=O)O

Chain of melanocortin-1 (MC1) receptor (Q01727 whole entry): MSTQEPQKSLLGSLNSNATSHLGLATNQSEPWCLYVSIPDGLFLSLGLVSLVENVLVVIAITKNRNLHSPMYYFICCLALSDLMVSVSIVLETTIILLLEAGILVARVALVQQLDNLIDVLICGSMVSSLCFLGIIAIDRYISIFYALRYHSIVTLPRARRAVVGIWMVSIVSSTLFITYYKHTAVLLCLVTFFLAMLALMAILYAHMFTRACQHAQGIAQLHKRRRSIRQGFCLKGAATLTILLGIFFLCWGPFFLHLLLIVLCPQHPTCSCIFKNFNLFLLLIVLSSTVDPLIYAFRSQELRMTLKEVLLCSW

As to `CCCC[C@H](NC(=O)CN1CCN(CC(=O)O)CCN(CC(=O)O)CCN(CC(=O)O)CC1)C(=O)N[C@H]1CC(=O)NCCCC[C@@H](C(N)=O)NC(=O)[C@H](Cc2c[nH]c3ccccc23)NC(=O)[C@H](CCCNC(=N)N)NC(=O)[C@@H](Cc2ccccc2)NC(=O)[C@H](Cc2c[nH]cn2)NC1=O` [^111In-DOTA-Nle-CycMSHhex, metal not drawn], in data set [1], the “Stability in mouse serum” value is recorded as “stable”. Besides, the “Cellular uptake activity internalized” value with B16/F1 melanoma cells [2] (20 min post incubation) was determined as 72.9±3.5%; with B16/F1 melanoma cells [2] (120 min post incubation), 88.3±0.7%. The “Internalized activity remained inside the cells” value in the data set with B16/F1 melanoma cells [3] is reported as 89.5±1.9%. Besides, in data set [4], the dose excreted at 0.5 h worked out at 57 ± 3.91%. Further, the “Tumor uptake with NDP-MSH co-injection as percent of tumor uptake without” value in [5] (10 μg non-radiolabeled NDP-MSH co-injection, 2 h) is given as 4.2%. The “Reduction of kidney uptake value by L-lysine co-injection” value in data set [5] (2 h post-injection) is on record as 30%. Also, the “Renal uptake value as percent of that of ^111In-DOTA-GlyGlu-CycMSH” value in [5] (2 h post-injection) is 72.8%; in data set [5] (4 h post-injection) it was 82.4%. For the same compound, the “Tumor uptake value, times that of ^111In-DOTA-GlyGlu-CycMSH” value in data set [5] (2 h post-injection) is given as 1.86 times. In addition, the “Tumor uptake value, times that of ^111In-DOTA-Re(Arg^11)CCMSH” value in [5] (2 h post-injection) is reported as 1.12 times; in data set [5] (4 h post-injection), 0.98 times; in data set [5] (24 h post-injection), 1.29 times. In data set [5] (24 h vs 2 h post-injection), the “Percent of tumor activity at 2 h post-injection remaining in tumors at 24 h” value was 54.3%. Besides, the “Urinary metabolite analysis by RP-HPLC” value in [6] is given as “remained intact”.
Turning to “Ac-Nle-c[Asp-His-DPhe-Arg-Trp-Lys(CONH2)] [MT-II]”, in the data set on MC1 receptor (ref [27], [28]), the “MC1 receptor binding affinity compared with native α-MSH peptide” value is “higher MC1 receptor binding affinity” and the “MC1 receptor dissociation rate compared with native α-MSH peptide” value is “slower MC1 receptor dissociation rate”.
With “DOTA-Gly-Glu-c[Lys-Nle-Glu-His-DPhe-Arg-Trp-Gly-Arg-Pro-Val-Asp] ({DOTA}-GEK[Nle]EH[dF]RWGRPVD; lactam 3-14; not fully specified) [DOTA-GlyGlu-CycMSH]”, in data set [7], the IC50 was 0.9 nM.
For “[Ac-Nle^4,Asp^5,D-Phe^7,Lys^11(pz-^99mTc(CO)3)]α-MSH4–11”, the Melanoma uptake in [8] was 4.24 ± 0.94 %ID/g.
Consider [Nle^4, D-Phe^7]- α-MSH [NDP-MSH], for which the “Affinity for the MC1 receptor present on the melanoma cells” value in the data set on MC1 receptor (stated without reference) was “picomolar”.
Take “^99mTc(CO)3-pz-βAla-Nle-cyclo[Asp-His-D-Phe-Arg-Trp-Lys]-NH2”: in data set [8], the Kidneys uptake is given as 32.12 ± 1.57 %ID/g, the Liver uptake is 22.86 ± 1.17 %ID/g and the Melanoma uptake was 11.31 ± 1.81 %ID/g.
